Results from ChEMBL document CHEMBL3797104, “Triazole tethered C5-curcuminoid-coumarin based molecular hybrids as novel antitubulin agents: Design, synthesis, biological investigation and docking studies” (Eur J Med Chem, 2016).
Active and inactive are the calls of the source. No cut-off for these calls is given here.

Key:
[1] = Cytotoxicity against human HCT116 cells assessed as growth inhibition at 50 uM after 48 hrs by SRB assay; type: functional; conditions: HCT-116, 48 h, read-out: GI
Summary of the method: (§1)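 Single-concentration screen at 50 µM. Cells grew 24 h at 37 °C, then had 48 h exposure in complete medium.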

[2] = Cytotoxicity against human COLO205 cells assessed as growth inhibition at 50 uM after 48 hrs by SRB assay; type: functional; conditions: COLO 205, 48 h, read-out: GI; summary of the method: as §1
[3] = Cytotoxicity against human THP1 cells assessed as growth inhibition at 50 uM after 48 hrs by SRB assay; type: functional; conditions: THP-1, 48 h, read-out: GI; summary of the method: as §1
PC-3 = experiment: (§2) Cytotoxicity against human PC3 cells assessed as growth inhibition at 50 uM after 48 hrs by SRB assay; type: functional; summary of the method: as §1
[4] = as §2; type: functional; conditions: PC-3, 48 h, read-out: GI; summary of the method: as §1
[5] = Cytotoxicity against human COLO205 cells after 48 hrs by SRB assay; type: functional, cell-based; conditions: COLO 205, 48 h
Summary of the method: (§3)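 SRB assay in 96-well plates. Cells were seeded and grown 24 h at 37 °C in a CO2 incubator, then given test material in complete medium for a further 48 h. Cells were fixed with cold 50% TCA for 1 h at 4 °C, stained 30 min with 0.4% SRB in 1% acetic acid, and washed with […]. IC50 was taken from multi-concentration testing, run only for hybrids giving >70% inhibition at 50 µM in at least one line.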

[6] = Cytotoxicity against human THP1 cells after 48 hrs by SRB assay; type: functional, cell-based; conditions: THP-1, 48 h; summary of the method: as §3
[7] = Cytotoxicity against human HCT116 cells after 48 hrs by SRB assay; type: functional, cell-based; conditions: HCT-116, 48 h; summary of the method: as §3

Row | Compound | inhibition of growth at 50 µM [1] | inhibition of growth at 50 µM [2] | inhibition of growth at 50 µM [3] | growth inhibition (GI) (PC-3) | inhibition of growth at 50 µM [4] | IC50 [5] | IC50 [6] | IC50 [7]
1 | COc1ccc(/C=C/C(=O)/C=C/c2ccc(OCc3cn(CCCCOc4cc(=O)oc5ccccc45)nn3)c(OC)c2)cc1 | 40% | 49% | 45% | inactive |  |  |  | 
2 | COc1ccc(/C=C/C(=O)/C=C/c2ccc(OCc3cn(CCOc4cc(=O)oc5ccccc45)nn3)c(OC)c2)cc1 | 71% | 68% | 78% |  | 15% | 11.3 µM | 7.41 µM | 9.29 µM
3 | COc1cc(/C=C/C(=O)/C=C/c2cc(OC)c(OC)c(OC)c2)ccc1OCc1cn(CCCCOc2cc(=O)oc3ccccc23)nn1 | 63% | 60% | 65% |  | 5% |  |  | 
4 | COc1ccccc1/C=C/C(=O)/C=C/c1ccc(OCc2cn(CCCOc3cc(=O)oc4ccccc34)nn2)c(OC)c1 | 53% | 57% | 50% | inactive |  |  |  | 
5 | COc1cc(/C=C/C(=O)/C=C/c2ccco2)ccc1OCc1cn(CCCOc2cc(=O)oc3ccccc23)nn1 | 51% | 59% | 57% | inactive |  |  |  | 
6 | COc1cc(/C=C/C(=O)/C=C/c2cc(OC)c(OC)c(OC)c2)ccc1OCc1cn(CCCCCOc2cc(=O)oc3ccccc23)nn1 | 53% | 51% | 55% | inactive |  |  |  | 
7 | COc1cccc(/C=C/C(=O)/C=C/c2ccc(OCc3cn(CCCCCOc4cc(=O)oc5ccccc45)nn3)c(OC)c2)c1 | 36% | 34% | 37% | inactive |  |  |  | 
8 | COc1ccc(/C=C/C(=O)/C=C/c2ccc(OCc3cn(CCCOc4cc(=O)oc5ccccc45)nn3)c(OC)c2)cc1 | 54% | 53% | 56% | inactive |  |  |  | 
9 | COc1cc(/C=C/C(=O)/C=C/c2ccccc2)ccc1OCc1cn(CCCCCOc2cc(=O)oc3ccccc23)nn1 | 24% | 22% | 26% | inactive |  |  |  | 
10 | COc1ccc(/C=C/C(=O)/C=C/c2ccc(OCc3cn(CCCCOc4cc(=O)oc5ccccc45)nn3)c(OC)c2)cc1OC | 55% | 53% | 59% | inactive |  |  |  | 
11 | COc1ccc(/C=C/C(=O)/C=C/c2ccc(OCc3cn(CCCCCOc4cc(=O)oc5ccccc45)nn3)c(OC)c2)cc1 | 35% | 30% | 39% | inactive |  |  |  | 
12 | COc1cc(/C=C/C(=O)/C=C/c2cccs2)ccc1OCc1cn(CCCOc2cc(=O)oc3ccccc23)nn1 | 58% | 55% | 54% | inactive |  |  |  | 
13 | COc1ccc(/C=C/C(=O)/C=C/c2ccc(OCc3cn(CCCOc4cc(=O)oc5ccccc45)nn3)c(OC)c2)cc1OC | 67% | 65% | 73% |  | 9% | 13 µM | 8.51 µM | 11 µM
14 | COc1cc(/C=C/C(=O)/C=C/c2cccc3ccccc23)ccc1OCc1cn(CCCCCOc2cc(=O)oc3ccccc23)nn1 | 42% | 40% | 44% | inactive |  |  |  | 
15 | COc1cc(/C=C/C(=O)/C=C/c2ccco2)ccc1OCc1cn(CCCCOc2cc(=O)oc3ccccc23)nn1 | 47% | 43% | 49% | inactive |  |  |  | 
16 | COc1cc(/C=C/C(=O)/C=C/c2cccs2)ccc1OCc1cn(CCCCOc2cc(=O)oc3ccccc23)nn1 | 41% | 40% | 44% | inactive |  |  |  | 
17 | COc1cccc(/C=C/C(=O)/C=C/c2ccc(OCc3cn(CCOc4cc(=O)oc5ccccc45)nn3)c(OC)c2)c1 | 70% | 69% | 77% |  | 13% | 11.9 µM | 7.13 µM | 9.76 µM

Row | Compound | inhibition of growth at 50 µM [1] | inhibition of growth at 50 µM [2] | inhibition of growth at 50 µM [3] | growth inhibition (GI) (PC-3) | inhibition of growth at 50 µM [4] | IC50 [5] | IC50 [6] | IC50 [7]
18 | COc1cccc(/C=C/C(=O)/C=C/c2ccc(OCc3cn(CCCOc4cc(=O)oc5ccccc45)nn3)c(OC)c2)c1 | 55% | 52% | 58% | inactive |  |  |  | 
19 | COc1cc(/C=C/C(=O)/C=C/c2ccccc2)ccc1OCc1cn(CCOc2cc(=O)oc3ccccc23)nn1 | 56% | 54% | 61% |  | 10% |  |  | 
20 | COc1cc(/C=C/C(=O)/C=C/c2cccs2)ccc1OCc1cn(CCCCCOc2cc(=O)oc3ccccc23)nn1 | 31% | 30% | 34% | inactive |  |  |  | 
21 | COc1cc(/C=C/C(=O)/C=C/c2ccco2)ccc1OCc1cn(CCCCCOc2cc(=O)oc3ccccc23)nn1 | 37% | 33% | 39% | inactive |  |  |  | 
22 | COc1cc(/C=C/C(=O)/C=C/c2ccccc2)ccc1OCc1cn(CCCCOc2cc(=O)oc3ccccc23)nn1 | 34% | 31% | 36% | inactive |  |  |  | 
23 | COc1ccccc1/C=C/C(=O)/C=C/c1ccc(OCc2cn(CCCCOc3cc(=O)oc4ccccc34)nn2)c(OC)c1 | 43% | 47% | 40% | inactive |  |  |  | 
24 | COc1ccccc1/C=C/C(=O)/C=C/c1ccc(OCc2cn(CCOc3cc(=O)oc4ccccc34)nn2)c(OC)c1 | 70% | 67% | 75% |  | 11% | 11.5 µM | 7.33 µM | 9.49 µM
25 | COc1cc(/C=C/C(=O)/C=C/c2ccccc2)ccc1OCc1cn(CCCOc2cc(=O)oc3ccccc23)nn1 | 45% | 43% | 48% | inactive |  |  |  | 
26 | COc1cc(/C=C/C(=O)/C=C/c2cccs2)ccc1OCc1cn(CCOc2cc(=O)oc3ccccc23)nn1 | 71% | 66% | 76% |  | 12% | 11.4 µM | 7.14 µM | 9.29 µM
27 | COc1cc(/C=C/C(=O)/C=C/c2cccc3ccccc23)ccc1OCc1cn(CCCOc2cc(=O)oc3ccccc23)nn1 | 66% | 64% | 71% |  | 8% | 12.7 µM | 8.41 µM | 10.4 µM
28 | COc1cc(/C=C/C(=O)/C=C/c2ccco2)ccc1OCc1cn(CCOc2cc(=O)oc3ccccc23)nn1 | 72% | 68% | 78% |  | 14% | 11.8 µM | 7.87 µM | 9.18 µM
29 | COc1ccccc1/C=C/C(=O)/C=C/c1ccc(OCc2cn(CCCCCOc3cc(=O)oc4ccccc34)nn2)c(OC)c1 | 33% | 30% | 37% | inactive |  |  |  | 
30 | COc1cc(/C=C/C(=O)/C=C/c2cccc3ccccc23)ccc1OCc1cn(CCCCOc2cc(=O)oc3ccccc23)nn1 | 56% | 50% | 54% | inactive |  |  |  | 
31 | COc1ccc(/C=C/C(=O)/C=C/c2ccc(OCc3cn(CCCCCOc4cc(=O)oc5ccccc45)nn3)c(OC)c2)cc1OC | 45% | 43% | 47% | inactive |  |  |  | 
32 | COc1cccc(/C=C/C(=O)/C=C/c2ccc(OCc3cn(CCCCOc4cc(=O)oc5ccccc45)nn3)c(OC)c2)c1 | 44% | 46% | 47% | inactive |  |  |  | 
33 | COc1cc(/C=C/C(=O)/C=C/c2cc(OC)c(OC)c(OC)c2)ccc1OCc1cn(CCCOc2cc(=O)oc3ccccc23)nn1 | 76% | 74% | 79% |  | 12% | 10.6 µM | 5.43 µM | 8.65 µM
